Activity calls are given as the source filed them. The calls are words filed in the database; no cut-off is given here.
Experiments:
SH-SY5Y [1] = assay: Antiproliferative activity against human SH-SY5Y cells after 72 hrs in presence of ABCB1 inhibitor tariquidar by CellTiter-Glo luminescent cell viability assay; type: functional, cell-based
Homo sapiens [2] = organism: Homo sapiens; assay: Antiproliferative activity against human CHLA20 cells after 72 hrs in presence of ABCB1 inhibitor tariquidar by CellTiter-Glo luminescent cell viability assay; type: functional, cell-based
[3] = biological target: T1, ALK tyrosine kinase receptor (Homo sapiens, UniProt Q9UM73); assay: Induction of ALK degradation in human Kelly cells at 100 nM after 8 hrs by immunoblot method; type: cell-based
T1 sequence (Q9UM73 19-1620 limits assumed): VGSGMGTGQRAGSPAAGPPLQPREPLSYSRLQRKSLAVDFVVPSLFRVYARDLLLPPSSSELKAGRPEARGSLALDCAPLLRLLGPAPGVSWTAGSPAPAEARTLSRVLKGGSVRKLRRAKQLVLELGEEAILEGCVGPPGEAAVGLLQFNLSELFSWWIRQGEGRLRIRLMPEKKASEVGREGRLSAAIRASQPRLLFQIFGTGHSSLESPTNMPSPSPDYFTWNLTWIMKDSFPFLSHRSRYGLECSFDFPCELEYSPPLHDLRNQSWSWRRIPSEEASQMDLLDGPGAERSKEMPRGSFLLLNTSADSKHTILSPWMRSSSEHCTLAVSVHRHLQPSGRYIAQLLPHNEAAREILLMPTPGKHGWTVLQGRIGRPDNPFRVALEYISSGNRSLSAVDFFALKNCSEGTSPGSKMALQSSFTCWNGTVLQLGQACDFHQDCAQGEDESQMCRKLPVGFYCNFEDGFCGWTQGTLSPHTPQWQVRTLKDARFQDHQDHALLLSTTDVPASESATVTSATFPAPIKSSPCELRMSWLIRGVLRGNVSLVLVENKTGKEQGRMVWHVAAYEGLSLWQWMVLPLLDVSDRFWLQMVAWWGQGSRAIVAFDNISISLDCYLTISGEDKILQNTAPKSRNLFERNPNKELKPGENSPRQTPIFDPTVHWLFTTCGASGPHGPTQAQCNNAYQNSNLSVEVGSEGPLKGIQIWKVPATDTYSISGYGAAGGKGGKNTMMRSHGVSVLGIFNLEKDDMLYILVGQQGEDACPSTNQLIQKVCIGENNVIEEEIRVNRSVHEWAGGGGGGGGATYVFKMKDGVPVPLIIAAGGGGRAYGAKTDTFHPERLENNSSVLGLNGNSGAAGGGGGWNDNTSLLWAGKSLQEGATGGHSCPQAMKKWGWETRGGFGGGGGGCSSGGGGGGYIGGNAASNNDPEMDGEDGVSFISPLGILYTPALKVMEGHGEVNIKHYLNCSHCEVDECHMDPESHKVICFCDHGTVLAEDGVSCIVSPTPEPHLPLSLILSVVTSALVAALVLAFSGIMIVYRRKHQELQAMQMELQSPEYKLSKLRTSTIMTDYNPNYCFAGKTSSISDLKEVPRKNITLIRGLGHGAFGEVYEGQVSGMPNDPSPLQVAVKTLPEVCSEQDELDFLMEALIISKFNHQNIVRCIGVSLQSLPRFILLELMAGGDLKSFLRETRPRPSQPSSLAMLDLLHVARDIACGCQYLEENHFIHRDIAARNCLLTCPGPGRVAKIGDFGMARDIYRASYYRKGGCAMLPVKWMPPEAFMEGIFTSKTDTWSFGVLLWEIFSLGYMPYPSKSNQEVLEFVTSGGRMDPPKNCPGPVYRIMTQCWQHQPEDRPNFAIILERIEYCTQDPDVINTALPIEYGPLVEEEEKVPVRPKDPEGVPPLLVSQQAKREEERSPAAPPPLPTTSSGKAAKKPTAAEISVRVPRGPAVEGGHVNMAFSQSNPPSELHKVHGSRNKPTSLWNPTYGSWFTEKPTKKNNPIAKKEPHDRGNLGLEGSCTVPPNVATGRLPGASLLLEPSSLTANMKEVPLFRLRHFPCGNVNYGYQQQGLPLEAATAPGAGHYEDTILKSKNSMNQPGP
Method in brief: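 Kelly cells were treated with 100 nM compound for varying times and lysed at each time point. ALK levels were read by immunoblot.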

Homo sapiens [4] = organism: Homo sapiens; assay: Antiproliferative activity against human CHLA20 cells after 72 hrs by CellTiter-Glo luminescent cell viability assay; type: functional, cell-based
SU-DHL-1 = assay: Antiproliferative activity against human SU-DHL1 cells after 72 hrs by CellTiter-Glo luminescent cell viability assay; type: functional, cell-based
[5] = biological target: T1, ALK tyrosine kinase receptor; assay: Induction of ALK degradation in human CHLA20 cells at 100 nM after 4 hrs in presence of ABCB1 inhibitor tariquidar by immunoblot method; type: cell-based
Method in brief: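 CHLA20 cells were co-treated with 125 nM tariquidar, then treated with 100 nM compound over a time course. ALK was read by immunoblot.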

KARPAS-299 = assay: Antiproliferative activity against human KARPAS299 cells after 72 hrs by CellTiter-Glo luminescent cell viability assay; type: functional, cell-based
SH-SY5Y [6] = assay: Antiproliferative activity against human SH-SY5Y cells after 72 hrs by CellTiter-Glo luminescent cell viability assay; type: functional, cell-based
NCI-H3122 = assay: Antiproliferative activity against human NCI-H3122 cells after 72 hrs by CellTiter-Glo luminescent cell viability assay; type: functional, cell-based
[7] = biological target: Protein cereblon (Homo sapiens) (UniProt Q96SW2); assay: Displacement of Atto565-Lenalidomide from CRBN fused with DDB1deltaB (unknown origin) by fluorescence polarization assay
Sequence of Protein cereblon (Homo sapiens) (Q96SW2 whole entry, the tested form may be a part): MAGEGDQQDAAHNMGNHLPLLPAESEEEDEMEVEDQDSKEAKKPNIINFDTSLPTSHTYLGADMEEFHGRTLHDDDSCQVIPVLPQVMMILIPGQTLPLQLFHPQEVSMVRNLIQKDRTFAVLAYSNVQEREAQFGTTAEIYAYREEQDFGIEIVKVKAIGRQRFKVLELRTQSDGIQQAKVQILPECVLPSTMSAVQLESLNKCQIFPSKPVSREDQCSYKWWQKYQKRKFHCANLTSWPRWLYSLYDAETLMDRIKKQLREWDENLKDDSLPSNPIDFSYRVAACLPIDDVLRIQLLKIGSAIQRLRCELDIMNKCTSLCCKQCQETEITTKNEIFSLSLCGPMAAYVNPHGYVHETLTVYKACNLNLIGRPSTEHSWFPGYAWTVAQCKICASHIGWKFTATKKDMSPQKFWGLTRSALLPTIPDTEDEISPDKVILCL

[8] = biological target: Signal transducer and activator of transcription 3 (Homo sapiens) (UniProt P40763); assay: Inhibition of STAT3 phosphorylation at Y705 in human CHLA20 cells at 250 nM after 6 to 48 hrs in presence of ABCB1 inhibitor tariquidar by immunoblot method; type: cell-based
Sequence of Signal transducer and activator of transcription 3 (Homo sapiens) (P40763 whole entry): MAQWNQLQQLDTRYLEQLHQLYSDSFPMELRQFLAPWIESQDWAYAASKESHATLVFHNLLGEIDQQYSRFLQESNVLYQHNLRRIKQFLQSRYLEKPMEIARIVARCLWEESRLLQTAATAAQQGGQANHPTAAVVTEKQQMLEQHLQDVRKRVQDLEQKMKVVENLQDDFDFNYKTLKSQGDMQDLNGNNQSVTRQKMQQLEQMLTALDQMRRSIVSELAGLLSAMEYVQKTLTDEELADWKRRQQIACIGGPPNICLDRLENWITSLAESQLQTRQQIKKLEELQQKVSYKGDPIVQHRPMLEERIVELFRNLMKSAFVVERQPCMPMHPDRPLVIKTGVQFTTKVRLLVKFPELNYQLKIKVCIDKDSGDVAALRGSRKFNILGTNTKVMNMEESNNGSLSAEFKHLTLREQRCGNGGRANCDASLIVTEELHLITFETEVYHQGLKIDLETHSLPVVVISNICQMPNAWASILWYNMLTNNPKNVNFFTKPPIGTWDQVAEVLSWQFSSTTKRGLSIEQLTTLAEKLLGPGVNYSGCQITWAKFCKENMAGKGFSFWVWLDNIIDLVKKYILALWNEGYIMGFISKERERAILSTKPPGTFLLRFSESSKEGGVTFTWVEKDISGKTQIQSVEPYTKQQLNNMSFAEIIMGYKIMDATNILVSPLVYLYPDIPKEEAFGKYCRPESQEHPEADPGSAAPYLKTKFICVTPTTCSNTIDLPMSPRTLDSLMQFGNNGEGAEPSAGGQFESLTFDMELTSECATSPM

[9] = biological target: Signal transducer and activator of transcription 3 (Homo sapiens) (UniProt P40763); assay: Inhibition of STAT3 phosphorylation at Y705 in human Kelly cells at 250 nM after 6 to 48 hrs by immunoblot method; type: cell-based

Activity [3] | Activity [5] | inhibition [7] | inhibition [8] | inhibition [9] | SMILES | Activity (SH-SY5Y [1]) | Activity (Homo sapiens [2]) | Activity (Homo sapiens [4]) | Activity (SU-DHL-1) | Activity (KARPAS-299) | Activity (SH-SY5Y [6]) | Activity (NCI-H3122)
Active | Active | inactive |  |  | Cc1cc(Nc2ncc(Cl)c(Nc3ccccc3S(=O)(=O)C(C)C)n2)c(OC(C)C)cc1C1CCN(CCOCCOCCNC(=O)CNc2cccc3c2C(=O)N(C2CCCNC2=O)C3=O)CC1 (stereo unspecified) | Active | Active | inactive | inactive | inactive | inactive | inactive
Active | Active | inactive |  |  | COc1cc(N2CCN(CCOCCOCCNC(=O)CNc3cccc4c3C(=O)N(C3CCCNC3=O)C4=O)CC2)ccc1Nc1ncc(Cl)c(Nc2ccccc2S(=O)(=O)C(C)C)n1 (stereo unspecified) | Active | Active | inactive | inactive | inactive | inactive | inactive
 |  |  | inactive | inactive | Cc1cc(Nc2ncc(Cl)c(Nc3ccccc3S(=O)(=O)C(C)C)n2)c(OC(C)C)cc1C1CCNCC1 | Active | Active | Active | Active | Active | Active | Active
 |  |  |  |  | COc1cc(N2CCC(N3CCN(C)CC3)CC2)ccc1Nc1ncc(Cl)c(Nc2ccccc2S(=O)(=O)C(C)C)n1 | Active | Active | Active | Active | Active | Active | Active

From ChEMBL document CHEMBL4177764 (J Med Chem, 2018)
